Screening data deposited in PubChem BioAssay by several laboratories.
LMPTP block: blocks human LMPTP phosphatase; inhibition, % at 20 µM; AID 651560; recombinant LMPTP-A, OMFP fluorogenic substrate, fluorescence intensity; P24666; 360,000 compounds, 0.22% hits;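 active = compounds that cut the enzyme signal by at least half of the control window in the single-dose screen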
Target sequence (P24666 whole entry, looked up): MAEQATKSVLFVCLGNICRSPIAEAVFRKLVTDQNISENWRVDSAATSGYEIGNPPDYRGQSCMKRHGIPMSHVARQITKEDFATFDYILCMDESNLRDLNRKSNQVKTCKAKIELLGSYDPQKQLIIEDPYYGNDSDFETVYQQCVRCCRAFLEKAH
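test system = LMPTP-A | amount = 0.625 nM LMPTP-A final | reagent = fluorogenic phosphatase substrate OMFP at 400 µM final | incubation = 50 min at room temperature | benchmarks = no-enzyme low control, uninhibited high control | medium = Bis-Tris pH 6.0, DTT, detergent | signal = fluorescence intensity of OMFP turnover product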
Scp1 inh: inhibitors of human Scp-1 phosphatase; 340,000 compounds, 0.88% hits; inhibition, % at 20 µM; Q9GZU7; Recombinant Scp1, phosphopeptide, malachite green phosphate absorbance;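 active = inhibition above about 50% at 20 µM, limit read from the data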
Target sequence (Q9GZU7 76-261 limits assumed): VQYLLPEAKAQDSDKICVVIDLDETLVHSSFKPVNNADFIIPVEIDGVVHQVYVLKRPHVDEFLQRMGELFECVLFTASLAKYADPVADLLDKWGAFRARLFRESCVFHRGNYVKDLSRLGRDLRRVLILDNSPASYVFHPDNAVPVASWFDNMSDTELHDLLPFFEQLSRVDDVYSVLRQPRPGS
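Material: truncated SCP-1 phosphatase (76-261aa) / Buffer or medium: 50 mM Tris acetate pH 5.5, 0.005% Tween-20, 10 mM MgCl2 / Compound dosing: one concentration, 20 µM, with 1.0% DMSO / Incubation: 45 min room-temperature reaction, 5 min colour, 30 min stabiliser / Detection: colorimetric free-phosphate detection, absorbance 630 nm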
F508del corr: correctors of CFTR F508del function in bronchial epithelial cells; AID 720511; 350,000 compounds, 0.36% hits; CFBE cells, YFP halide quenching; stimulated with forskolin plus potentiator P3; % fluorescence drop versus neutral controls; activity (quench increase), % at 7.58 µM;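 active = mean added fluorescence quench of at least 8% versus neutral control, with both replicates also reaching 8%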;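 also: cells transiently co-express mutant CFTR-F508del with the halide-sensitive YFP; corrector assay measuring rescue of mutant channel to the surface after 24 h compound exposure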
STEP inh: inhibitors of human striatal-enriched phosphatase STEP; P54829; recombinant STEP, OMFP fluorogenic substrate, fluorescence; inhibition, % at 20 µM; 360,000 compounds, 0.25% hits;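 active = inhibition at 20 µM, scaled per plate between control wells, above about 37%, limit read from the data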
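Assay system: isolated STEP enzyme / Timing: 20 min at room temperature, dark / Doses: 20 µM, 1% DMSO / Technique: fluorescence intensity, excitation 480 nm, emission 540 nm / Reagent: fluorogenic phosphatase substrate OMFP at 25 µM final / Measure: percent inhibition scaled to no-enzyme and uninhibited-enzyme controls, plate-pattern corrected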
DNMT1 block: inhibitors of human DNMT1; inhibition (reported as % activation of signal), % at 10 µM; 360,000 compounds, 0.83% hits; P26358; DNMT1 molecular beacon, Hinp1I cleavage, fluorescence; AID 588458; in the data active = inhibition above about 50%
SUMO1-SIM PPI: modulators of human SUMO1-mediated protein-protein interactions; P63165; SUMO1 binding to a labelled peptide, TR-FRET, 1 h; inhibition, % at 20 µM; 360,000 compounds, 0.33% hits; in the data active = inhibition above about 37%
Target sequence (P63165 whole entry, looked up): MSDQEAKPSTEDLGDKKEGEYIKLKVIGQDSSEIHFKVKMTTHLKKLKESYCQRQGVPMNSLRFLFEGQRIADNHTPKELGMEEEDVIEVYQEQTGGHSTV
Numbers stand for hits; – = inactive; · = no result shown. In the library only some 1.6% were active in any assay of this set; here they are far more common.

SMILES	LMPTP block	Scp1 inh	F508del corr	STEP inh	DNMT1 block	SUMO1-SIM PPI
Cc1noc(C)c1NC(=O)N(C)C[C@H]1Oc2ccc(NC(=O)c3ccncc3)cc2C(=O)N([C@H](C)CO)C[C@@H]1C	–	68	–	–	–	–
Cc1noc(C)c1NC(=O)N(C)C[C@H]1Oc2c(NS(=O)(=O)c3cn(C)cn3)cccc2C(=O)N([C@@H](C)CO)C[C@@H]1C	·	·	–	·	·	·
CC(=O)Nc1cccc(NC(=O)CN2c3cccc4cccc(c34)S2(=O)=O)c1	–	–	24	–	–	–
CCN(CC(=O)Nc1cc(Cl)ccc1-n1cncn1)Cc1nc2ccccc2c(=O)[nH]1	–	–	14	–	–	–
CCNC(=S)Nc1ccccc1-c1ccccc1	–	–	·	–	–	–
O=C(O)c1ccccc1-c1nc(-c2ccccc2)c(-c2ccccc2)[nH]1	–	–	13	–	–	–
C[C@H]1CN([C@@H](C)CO)C(=O)c2cc(NC(=O)C3CC3)ccc2O[C@@H]1CN(C)C(=O)Nc1ccc2c(c1)OCO2	·	·	–	·	·	·
C[C@@H](NC(=O)C[C@H]1CC[C@@H](NC(=O)Nc2ccc3c(c2)OCO3)[C@H](CO)O1)c1ccccc1	·	·	–	·	·	·
Cc1ccc(NC(=O)c2ccc(S(=O)(=O)N3CCCC3)cc2)cc1	–	–	·	–	–	–
Nc1ncc2c(n1)CC(c1ccco1)CC2=O (stereo unspecified)	60.2	–	·	–	–	–
Cc1ccc(C)c(S(=O)(=O)Nc2cc(SCC(=O)O)c(O)c3ccccc23)c1	–	–	·	–	–	91.0
O=C(CCCN1C(=O)c2cccc3cccc(c23)C1=O)Nc1nccs1	–	–	–	–	–	50
CON(C)S(=O)(=O)c1cccc(C(=O)Nc2ccc(S(=O)(=O)NC3=NCCCCC3)cc2)c1	–	–	–	–	–	–
Cn1c(CCN2CCN(c3ccccn3)CC2)nc2cc(NC(=O)COc3ccc([N+](=O)[O-])cc3)ccc21	71	–	–	–	–	–
Cc1noc(C)c1NC(=O)N(C)C[C@@H]1OCCCC[C@@H](C)Oc2ccc(NS(=O)(=O)c3c(C)noc3C)cc2C(=O)N([C@@H](C)CO)C[C@H]1C	·	·	–	·	·	·
CC(C)C#Cc1ccc2c(c1)O[C@H](CN(C)C(=O)NC(C)C)[C@H](C)CN([C@@H](C)CO)S2(=O)=O	·	·	–	·	·	·
CCCc1nc(SC2CCCC2)c2c(=O)n(C)c(=O)n(C)c2n1	–	–	8.1	–	–	–
Cc1ccc(NC(=O)CSC2=C(C#N)C(c3ccco3)C3=C(CCCC3=O)N2)cc1 (stereo unspecified)	–	–	·	–	–	–
C[C@H](CO)N1C[C@H](C)[C@@H](CN(C)S(=O)(=O)c2ccc(Cl)cc2)OCc2cn(nn2)CCCC1=O	·	·	–	·	·	·
O=C(Cc1ccsc1)OCC(=O)c1ccccc1	–	–	13.5	–	–	–
Cc1ccc(S(=O)(=O)Nc2ccc3c(c2)C(=O)N([C@H](C)CO)C[C@@H](C)[C@H](CN(C)Cc2ccc(C(=O)O)cc2)OCCCC[C@@H](C)O3)cc1	·	·	–	·	·	·
COc1ccc(-c2c(C#Cc3ccsc3)c3ccccc3n2C)cc1	50.8	–	–	–	–	–
C[C@@H]1CN([C@@H](C)CO)C(=O)Cc2cc(NC(=O)Nc3cccc4ccccc34)ccc2O[C@@H]1CN(C)Cc1ccc(Cl)c(Cl)c1	·	·	9.9	·	·	·
COc1ccc2c3c(n(C)c2c1)[C@@H](CO)N(C(=O)C1CC1)CC31CCN(Cc2cccc(F)c2)CC1	·	·	–	·	·	·
O=C(CCCSc1nc2ccccc2[nH]1)NC1CCCCC1	–	–	–	–	–	–
CCOC(=O)[C@@H]1[C@@H]2C=C[C@]3(O2)[C@H](C(=O)NCc2ccccc2)N(CCCCCCO)C(=O)[C@@H]13	·	·	10	·	·	·
CN(C)c1ccc(/C=C/c2cc[n+](C)cc2)cc1	–	96	·	–	–	–
O=C(Cc1cccs1)Nc1nc2c(ccc3ccccc32)s1	–	–	·	–	–	–
CN1CCC[C@H]1CCNc1ccc2c(=O)c3ccccc3n(C)c2c1	–	–	–	–	–	82
OCCNc1c2ccccc2nc2ccccc12	–	–	–	–	58.9	–
